Screening data: PubChem BioAssay, several laboratories
Hits are enriched below; roughly 4.1% of the tested compounds scored in any of these assays.
TAG inh – inhibitors of triacylglycerol accumulation, primary screen, cell-based, uHTS, fluorescence, H9c2; H9c2 cells, Nile Red lipid (TAG) fluorescence; cells loaded with 200 µM oleic acid; inhibition, % at 12.5 µM; AID 651582, 2012; 0.66% of 230,000 active;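 active = pattern-corrected inhibition of lipid staining of at least 50% with the nuclear-stain viability signal not falling by more than 50%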
SMARCA2 act – SMARCA2 (BRM) function activators, primary screen, cell-based, luminescence, high throughput; MG213 cells, MMTV-luciferase reporter, dexamethasone, overnight; activation, % at 9.1 µM; 1% of 370,000 active; AID 652017, 2013; in the data active = activation above about 7.8%
Tb MetRS inh – T. brucei MetRS inhibitors, primary screen, biochemical, luminescence; purified T. brucei MetRS, ATP depletion, Kinase-Glo luminescence; 0.4% of 360,000 active; methionyl-tRNA synthetase (Trypanosoma brucei brucei); inhibition, % at 11.9 µM;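 active = inhibition above a per-plate cutoff of the control wells' mean inhibition plus 3 SD, cut at about 5.5% in these data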
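Dosing: 11.9 µM compound single dose, 0.9% DMSO; Assay system: purified T. brucei MetRS enzyme; Measured by: Kinase-Glo luciferase luminescence reporting remaining unconsumed ATP; Schedule: 15 min plus 2 h at 25 °C.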
AHR act – AHR activators, primary screen, cell-based, luminescence, luciferase reporter, human | activation, % at 5 µM | Aryl hydrocarbon receptor (Homo sapiens), P35869 | 2.5% of 320,000 active | AID 2796, 2010 | AHR-responsive luciferase reporter cells; in the data active = activation above about 47%
Target sequence (P35869 whole entry, looked up): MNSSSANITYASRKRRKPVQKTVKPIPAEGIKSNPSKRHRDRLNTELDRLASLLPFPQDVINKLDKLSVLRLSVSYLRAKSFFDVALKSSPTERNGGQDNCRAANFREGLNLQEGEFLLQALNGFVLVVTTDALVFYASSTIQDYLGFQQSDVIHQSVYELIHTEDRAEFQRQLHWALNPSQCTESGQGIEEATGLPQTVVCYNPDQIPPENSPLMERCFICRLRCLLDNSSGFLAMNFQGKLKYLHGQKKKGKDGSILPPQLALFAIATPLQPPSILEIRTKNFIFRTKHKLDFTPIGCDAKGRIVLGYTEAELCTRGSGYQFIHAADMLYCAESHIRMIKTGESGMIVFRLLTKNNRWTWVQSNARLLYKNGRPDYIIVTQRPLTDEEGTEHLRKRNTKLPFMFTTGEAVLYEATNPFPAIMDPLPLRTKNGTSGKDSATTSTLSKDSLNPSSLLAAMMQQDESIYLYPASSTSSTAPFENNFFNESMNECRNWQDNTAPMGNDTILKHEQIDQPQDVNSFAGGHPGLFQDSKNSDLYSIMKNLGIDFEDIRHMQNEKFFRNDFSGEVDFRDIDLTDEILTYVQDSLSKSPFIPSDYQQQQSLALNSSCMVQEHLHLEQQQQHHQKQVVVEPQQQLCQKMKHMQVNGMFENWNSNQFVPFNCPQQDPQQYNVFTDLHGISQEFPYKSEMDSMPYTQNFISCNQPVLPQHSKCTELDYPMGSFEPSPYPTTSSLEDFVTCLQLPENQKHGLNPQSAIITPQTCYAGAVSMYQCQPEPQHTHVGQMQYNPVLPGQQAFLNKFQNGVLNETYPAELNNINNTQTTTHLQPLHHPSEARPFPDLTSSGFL
Efflux pump inh – inhibitors of Candida efflux pumps in yeast, primary screen, S. cerevisiae, Nile Red, multiplex | S. cerevisiae Candida pump triplex | inhibition, % at 10 µM | 0.44% of 330,000 active | AID 485275, 2010;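 active = plate passing quality check with inhibition over a set limit, or well fluorescence over plate mean plus 4 SD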;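 note: Nile Red retained in pooled yeast measured as flow cytometry median fluorescence; higher means more Nile Red kept so more efflux inhibition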
SMARCA2 conf – SMARCA2 (BRM) function activators, confirmation, cell-based, luminescence, triplicate; activation, % at 9.1 µM; 30% of 3,500 active; MG213 cells, MMTV-luciferase with dexamethasone, overnight; MG213 cells expressing E1A, Rb sequestered; DMSO wells 0%, reference activator 100%; shares compounds with SMARCA2 act;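 active = activation above its plate's cutoff, the mean activation of tested wells plus 3 SD, cut at about 7.9% in these data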
VP16 Luc act – GAL4-VP16 luciferase reporter activation, counter-screen for SMARCA2 (BRM) activator project, cell-based, pG5luc, luminescence, high throughput | shares compounds with SMARCA2 act | HEK293 GAL4-VP16 pG5luc reporter; scaled: DMSO wells 0%, SAHA wells 100% | activation, % at 9.1 µM | 41% of 3,500 active | AID 686939, 2013;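 active = activation above the solvent-only control well mean plus 3 SD, averaged across control plates, cut at about 5.2% in these data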
A number is an active result; 0 = inactive; - = not tested or not shown; ! = a repeat was not active.

SMILES	TAG inh	SMARCA2 act	Tb MetRS inh	AHR act	Efflux pump inh	SMARCA2 conf	VP16 Luc act
CC(=O)c1nn(-c2cccc(Br)c2)cc1C(=O)c1ccco1	0	8.4	0	0	0	0	0
CCn1nc(C)c(CNC(=O)Nc2ccc3c(c2)OCO3)c1C	0	9.3	0	68.0	0	0	0
CC1CCc2nn(CC(=O)NCCCN3CCCC3=O)cc2C1 (stereo not drawn)	0	8.7	0	0	0	0	0
Cc1cccc(NC(=O)c2ccccn2)c1C	0	8.3	0	0	0	13.4	8.4
O=C(/C=C/c1ccc(Br)cc1)c1ccco1	-	0	0	0	0	-	-
CCN(CC)Cc1cc(Nc2ccnc3cc(Cl)ccc23)ccc1O	0	8.2	0	0	0	20!	0
CCN(CC(=O)Nc1ccccc1C(F)(F)F)C(=O)c1oc2c(Cl)cccc2c1C	0	0	0	0	0	-	-
C/C(=N\NC(=O)c1ccc2c(c1)OCO2)c1ccc(NC(=O)CCCC(=O)O)cc1	0	8.3	0	-	0	0	0
O=c1c2ccccc2nc(COc2ccccc2)n1/N=C/c1cn[nH]c1-c1ccccc1	-	0	0	0	0	-	-
O=C(OCc1cn(Cc2ccc(Cl)cc2)nn1)N1CCCC1	-	0	-	-	-	-	-
O=C(O)c1ccc(C[n+]2c(-c3ccccc3)csc2Nc2ccccc2)cc1	-	10	0	0	0	0	0
O=C(Nc1ccc(F)cc1)OCc1cn(Cc2cc(F)cc(F)c2)nn1	-	0	-	-	-	-	-
COc1ccc(C)cc1NC(=O)c1ccccc1NS(=O)(=O)c1cccc2cccnc12	-	8.1	0	0	0	0	0
COc1cccc(NC(=O)c2cccc(OC)c2OC)c1	0	0	0	0	0	-	-
CCc1ccc2nc(N(CCN(C)C)C(=O)/C=C/c3cccs3)sc2c1	-	-	0	0	0	-	-
CCN=C1NC(c2cccc(F)c2)C(C(=O)OC)=C(C)N1Cc1ccccc1C(F)(F)F (stereo not drawn)	-	0	-	-	-	-	-
CN(C)c1ccc(-c2nc3cnccn3c2Nc2ccc3c(c2)OCCO3)cc1	0	0	0	0	0	-	-
COc1cccc(Cn2cc(COC(=O)N3CCOCC3)nn2)c1	-	0	-	-	-	-	-
Cc1ccc(NC(=S)N2CCC(c3ccccc3)C2)c(Cl)c1 (stereo not drawn)	0	8.8	0	0	0	0	9.3
CN1CCN(S(=O)(=O)c2cccc(C(=O)Nc3sc4c(c3-c3nc5ccccc5[nH]3)CCCC4)c2)CC1	-	21.0	0	0	0	0	0
O=S1(=O)c2ccc(N3CCCC3)cc2Oc2ccccc2CN1Cc1cn(Cc2ccc(Cl)cc2)nn1	-	0	-	-	-	-	-
Cc1cc(C(=O)N2CCC2(C)C(=O)NS(=O)(=O)c2cccc(Cl)c2)nn1C (stereo not drawn)	0	8.1	0	-	-	0	0
C=CCOC(=O)N1CCN(C(=O)c2ccc3c(c2)nc(C)n3C2CCCC2)CC1	-	0	-	-	-	-	-
Cc1ccc(NC(=O)N2CCc3ccccc3C2)cc1	-	8.9	0	0	0	0	8.5
CN(C)c1ccc(NC(=O)C(=O)NCCOc2ccccc2)cc1	0	0	0	0	0	-	-
SMILES	TAG inh	SMARCA2 act	Tb MetRS inh	AHR act	Efflux pump inh	SMARCA2 conf	VP16 Luc act
ClCc1nnc(-c2cc3c(s2)CCCC3)o1	0	11	0	-	-	0	0
C[C@H]1COc2cc(N3CCC[C@H]3CO)ccc2S(=O)(=O)N1	-	10	0	-	-	0	0
CC(C)Cc1nc(SCc2cccnc2)c2c(=O)n(C)c(=O)n(C)c2n1	0	0	0	0	0	-	-
CN(C)C(=O)CCc1ccc2c3c([nH]c2c1)[C@]1(CCC2CCCC2)[C@@H](C(=O)N2CCOCC2)C[C@H](CC(=O)NCCc2ccccn2)C(=O)N1CC3	0	8.0	0	-	0	0	0
COC(=O)[C@]12C[C@H](CC(=O)NCc3ccccc3)C(=O)N(CCC3=CCCCC3)C1=C[C@H](COCc1ccccc1)O[C@@H]2C	-	0	-	-	-	-	-
Cc1ccc(C(=O)Cn2cncn2)cc1	0	10	0	0	0	0	0
Cc1cc(C(=O)c2cccs2)c(N)s1	-	8.9	0	0	0	0	0
COc1ccc(CNC(=O)CCNS(=O)(=O)c2ccc3[nH]c(=O)oc3c2)cc1	-	0	-	-	-	-	-
O=C(COc1ccccc1CNCc1ccccc1)Nc1ccccc1	-	9.9	0	0	0	0	0
O=[N+]([O-])c1ccc(/C=N/NC(=S)Nc2ccccc2F)o1	-	0	0	0	0	-	-
CCOC(=O)/C(C#N)=C/c1c[nH]c2ccccc12	0	10.8	0	0	0	0	0
CCN1CCC(=NNC(=O)c2ccco2)CC1	0	14	0	0	0	0	0
COc1ccc(-c2nnc(-c3ccc(N(C)C)cc3)o2)cc1	-	16	0	0	0	12	0
O=C(/C=C/c1ccccc1)NC(=S)Nc1ccc(CN2CCOCC2)cc1	-	0	0	0	0	-	-
CCC(CC)c1nnc(NC(=O)c2ccc3c(c2)OCO3)s1	-	10	0	64	0	0	6.6
COc1ccc2c(c1)CCc1c(C(=O)NCc3cccnc3)noc1-2	-	10.2	0	0	0	0	6.4
COC(=O)C1CN(Cc2cn(CCC3OCCO3)nn2)CCS(=O)(=O)N1Cc1ccccc1 (stereo not drawn)	-	0	-	-	-	-	-
COc1ccc(/C=C/C(=O)Nc2cc(C(F)(F)F)ccc2Cl)cc1	-	0	0	0	0	-	-
CN(C)CCCNC(=O)C[C@H]1C[C@H](C(=O)N2CCOCC2)[C@@]2(CCC3CCCC3)c3[nH]c4cc(-c5ccco5)ccc4c3CCN2C1=O	60.3	8.2	0	-	0	0	0
O=C(Nc1nc2ccccc2n1CCN1CCCC1)c1ccc(Cl)cc1	0	9.1	0	53.5	0	18.1	13.5
COC(=O)C1=C(C)N(Cc2ccccc2C(F)(F)F)C(=NCc2ccc(OC)cc2)NC1c1ccc(Cl)cc1 (stereo not drawn)	-	0	-	-	-	-	-
CCN(CC)C(=O)CN(C#N)c1nc(OC)nc(N(C)C)n1	0	8.9	0	0	0	0	0
O=C(CCN1C(=O)/C(=C\c2ccccc2)SC1=S)NNC(=O)c1ccncc1	0	9.7	0	0	0	0	0
O=C(Nc1cccc(F)c1)c1ccccc1-c1ccccc1	-	9.0	0	0	0	0	0
CC(=O)c1cccc(NC(=O)N2CCc3ccccc3C2)c1	-	8.2	0	0	0	0	7.8
O=c1c2c(nc3cc(-c4ccc(Br)cc4)[nH]n13)CCCC2	0	0	0	0	0	-	-
Cc1ccc2nc(-c3ccc(F)cc3)c(Cc3ccsc3)n2c1	-	0	-	-	-	-	-
CN(C)c1ccc(Cl)c(NC(N)=S)c1	0	8.2	0	-	-	0	0
O=C(CCS(=O)(=O)c1cc2c(cc1Br)CCN2C(=O)C1CC1)N1CCN(c2ccccn2)CC1	-	0	-	-	-	-	-
